Test results: ChEMBL document CHEMBL2150909, “Imidazo[1,2-a]pyridines: orally active positive allosteric modulators of the metabotropic glutamate 2 receptor” (J Med Chem, 2012)

How the values were obtained:
[1] = biological target: T1, Metabotropic glutamate receptor 2 (Homo sapiens, UniProt Q14416); experiment: Agonist activity at human mGlu 2 expressed in CHO cells by PAM assay relative to glutamate; type: functional, cell-based
Outline: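 The assay measured [35S]GTPγS binding to membranes from CHO cells expressing human mGluR2. Cells were butyrate-stimulated (5 mM, 24 h) before membranes were prepared. Membranes were preincubated for 30 min at 30 °C in HEPES pH 7.4 buffer (NaCl, MgCl2, 50 μM GDP) with compound (0.3 nM–50 μM, 11 concentrations) plus EC25 glutamate. [35S]GTPγS (0.1 nM final) was then added for 30 min at 30 °C. Bound label was collected by filtration and counted. Runs were done at least in triplicate with duplicate points, and a four-parameter logistic fit gave the values.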
Target sequence in this assay (Q14416 19-872 limits assumed): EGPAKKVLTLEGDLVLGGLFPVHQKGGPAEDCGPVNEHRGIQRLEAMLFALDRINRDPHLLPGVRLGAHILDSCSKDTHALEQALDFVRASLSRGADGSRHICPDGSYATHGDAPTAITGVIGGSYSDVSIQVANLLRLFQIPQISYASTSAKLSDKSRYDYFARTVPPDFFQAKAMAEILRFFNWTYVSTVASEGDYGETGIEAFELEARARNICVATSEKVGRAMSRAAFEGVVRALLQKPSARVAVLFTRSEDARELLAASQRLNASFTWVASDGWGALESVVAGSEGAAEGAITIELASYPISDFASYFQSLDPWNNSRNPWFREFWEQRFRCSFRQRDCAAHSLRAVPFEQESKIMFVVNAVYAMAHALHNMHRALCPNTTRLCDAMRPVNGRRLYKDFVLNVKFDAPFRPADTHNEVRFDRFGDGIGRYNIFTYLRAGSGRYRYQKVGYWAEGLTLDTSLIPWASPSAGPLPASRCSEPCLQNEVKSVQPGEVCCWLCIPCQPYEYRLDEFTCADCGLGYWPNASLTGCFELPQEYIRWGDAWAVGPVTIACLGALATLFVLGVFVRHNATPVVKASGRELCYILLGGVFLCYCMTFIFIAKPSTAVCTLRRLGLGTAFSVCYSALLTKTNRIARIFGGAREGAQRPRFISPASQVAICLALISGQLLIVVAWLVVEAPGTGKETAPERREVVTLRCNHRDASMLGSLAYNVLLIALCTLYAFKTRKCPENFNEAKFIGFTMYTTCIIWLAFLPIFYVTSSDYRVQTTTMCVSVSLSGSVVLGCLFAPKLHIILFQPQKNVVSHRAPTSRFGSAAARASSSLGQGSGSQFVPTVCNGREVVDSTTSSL

[2] = Metabolic stability of Sprague-Dawley rat liver microsomes assessed as compound metabolized at 5 uM after 15 mins; type: ADME, Microsome; settings: read-out: Drug metabolism
Outline: (§1)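 Test compound at 5 μM incubated 15 min with rat or human liver microsomes; read-out is percent of compound metabolized.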

[3] = Metabolic stability of human liver microsomes assessed as compound metabolized at 5 uM after 15 mins; type: ADME, Microsome; settings: read-out: Drug metabolism; outline: as §1
[4] = biological target: T1, Metabotropic glutamate receptor 2; experiment: Agonist activity at human mGlu 2 expressed in CHO cells assessed as [35S]GTPgammaS binding by liquid scintillation analysis; type: functional, cell-based
Outline: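 Membranes from butyrate-stimulated (5 mM, 24 h) CHO cells expressing human mGlu2. Preincubated 30 min at 30 °C in HEPES pH 7.4 with NaCl, MgCl2, 50 μM GDP and saponin; modulator 0.3 nM–50 μM, no added glutamate. [35S]GTPγS 0.1 nM final, 30 min at 30 °C, filtered, scintillation counted. Nonspecific binding defined with cold GTP; 11 concentrations in duplicate, ≥3 curves.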
Target sequence in this assay (Q14416 whole entry): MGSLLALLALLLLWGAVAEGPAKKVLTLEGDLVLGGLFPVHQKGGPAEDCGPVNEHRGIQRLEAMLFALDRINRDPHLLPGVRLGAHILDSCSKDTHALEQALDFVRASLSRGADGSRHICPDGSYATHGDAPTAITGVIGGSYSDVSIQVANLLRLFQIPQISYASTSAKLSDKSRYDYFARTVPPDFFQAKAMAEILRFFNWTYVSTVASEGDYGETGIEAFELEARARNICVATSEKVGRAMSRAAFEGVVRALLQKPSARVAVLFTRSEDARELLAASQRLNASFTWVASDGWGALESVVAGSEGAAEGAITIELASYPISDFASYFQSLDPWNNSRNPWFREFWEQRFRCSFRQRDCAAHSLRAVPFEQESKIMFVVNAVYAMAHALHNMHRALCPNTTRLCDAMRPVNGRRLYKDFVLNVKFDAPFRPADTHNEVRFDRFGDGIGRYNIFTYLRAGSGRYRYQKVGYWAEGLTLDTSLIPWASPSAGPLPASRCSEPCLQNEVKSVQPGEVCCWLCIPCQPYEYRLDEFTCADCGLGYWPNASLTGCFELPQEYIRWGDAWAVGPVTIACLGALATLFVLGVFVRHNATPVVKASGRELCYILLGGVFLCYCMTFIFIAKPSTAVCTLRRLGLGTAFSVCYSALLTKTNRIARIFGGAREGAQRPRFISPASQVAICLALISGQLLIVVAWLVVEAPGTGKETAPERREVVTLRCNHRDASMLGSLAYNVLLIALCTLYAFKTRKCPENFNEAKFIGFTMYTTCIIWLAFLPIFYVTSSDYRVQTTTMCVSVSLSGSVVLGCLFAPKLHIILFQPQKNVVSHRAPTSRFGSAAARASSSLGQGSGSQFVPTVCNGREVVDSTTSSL

[5] = Half life in Sprague-Dawley rat at 10 mg/kg, po and 1.25 mg/kg, iv; type: ADME, organism-based; settings: in vivo
Outline: (§2)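 Male Sprague-Dawley rats given 10 mg/kg orally and/or 1.25 mg/kg intravenously; compound formulated in 20% HP-β-CD at pH 4. Cmax, tmax, AUC0−inf, t1/2, clearance and oral bioavailability F derived from plasma levels; geometric mean of at least two runs ± SEM.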

[6] = Ratio of drug level in brain to plasma of SPF Swiss mouse at 10 mg/kg, sc after 4 hrs; type: ADME, organism-based; parameters: dose 10 mg/kg, route subcutaneous; settings: read-out: BPR
Outline: (§3)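 Male Swiss SPF mice, single subcutaneous dose of 10 mg/kg in 20% HP-β-CD at pH 4. Brain levels (ng/g) and plasma levels (ng/mL) measured at the stated time after dosing; brain-to-plasma ratio taken from these. Geometric mean of at least two runs ± SEM.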

[7] = Plasma concentration in SPF Swiss mouse at 10 mg/kg, sc after 2 hrs; type: ADME, organism-based; parameters: dose 10 mg/kg, route subcutaneous
Outline: (§4)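 Male Swiss SPF mice dosed subcutaneously at 10 mg/kg in 20% HP-β-CD, pH 4. Brain levels measured in ng/g and plasma levels in ng/mL at the stated time, with brain/plasma ratio; geometric mean of at least two runs ± SEM.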

[8] = Drug uptake in SPF Swiss mouse brain at 10 mg/kg, sc after 4 hrs; type: ADME, organism-based; parameters: dose 10 mg/kg, route subcutaneous; settings: read-out: Drug uptake; outline: as §4
[9] = Tmax in Sprague-Dawley rat at 10 mg/kg, po and 1.25 mg/kg, iv; type: ADME, organism-based; settings: in vivo
Outline: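 Rat pharmacokinetics in Sprague−Dawley rats: oral 10 mg/kg and intravenous 1.25 mg/kg, formulated in 20% HP-β-CD at pH 4. Plasma profiles used for Cmax, tmax, AUC0−inf and t1/2. Reported as geometric means of at least two runs ± SEM.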

[10] = Plasma concentration in SPF Swiss mouse at 10 mg/kg, sc after 1 hr; type: ADME, organism-based; parameters: dose 10 mg/kg, route subcutaneous; outline: as §4
[11] = Cmax in Sprague-Dawley rat at 10 mg/kg, po and 1.25 mg/kg, iv; type: ADME, organism-based; settings: in vivo; outline: as §2
[12] = Oral bioavailability in Sprague-Dawley rat at 10 mg/kg; type: ADME, organism-based; settings: in vivo; outline: as §2
[13] = Plasma concentration in SPF Swiss mouse at 10 mg/kg, sc after 4 hrs; type: ADME, organism-based; parameters: dose 10 mg/kg, route subcutaneous; outline: as §4
[14] = Drug uptake in SPF Swiss mouse brain at 10 mg/kg, sc after 2 hrs; type: ADME, organism-based; parameters: dose 10 mg/kg, route subcutaneous; settings: read-out: Drug uptake; outline: as §4
[15] = Clearance in Sprague-Dawley rat at 10 mg/kg, po and 1.25 mg/kg, iv; type: ADME, organism-based; settings: in vivo; outline: as §2
[16] = Ratio of drug level in brain to plasma of SPF Swiss mouse at 10 mg/kg, sc after 2 hrs; type: ADME, organism-based; parameters: dose 10 mg/kg, route subcutaneous; settings: read-out: BPR; outline: as §3
[17] = AUC (0 to infinity) in Sprague-Dawley rat at 10 mg/kg, po and 1.25 mg/kg, iv; type: ADME, organism-based; settings: plasma; outline: as §2
[18] = Drug uptake in SPF Swiss mouse brain at 10 mg/kg, sc after 1 hr; type: ADME, organism-based; parameters: dose 10 mg/kg, route subcutaneous; settings: read-out: Drug uptake; outline: as §4
[19] = Ratio of drug level in brain to plasma of SPF Swiss mouse at 10 mg/kg, sc after 1 hr; type: ADME, organism-based; parameters: dose 10 mg/kg, route subcutaneous; settings: read-out: BPR; outline: as §3
[20] = Plasma concentration in Sprague-Dawley rat at 10 mg/kg, sc after 4 hrs; type: ADME, organism-based; parameters: dose 10 mg/kg, route subcutaneous
Outline: (§5)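 Male Sprague−Dawley rats given 10 mg/kg subcutaneously, vehicle 20% HP-β-CD at pH 4. Plasma (ng/mL) and brain (ng/g) drug levels determined at the listed post-dose time; B/P ratio derived from them. Values are geometric means of at least two runs ± SEM.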

[21] = Drug uptake in Sprague-Dawley rat brain at 10 mg/kg, sc after 4 hrs; type: ADME, organism-based; parameters: dose 10 mg/kg, route subcutaneous; settings: read-out: Drug uptake
Outline: (§6)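 Brain exposure in male Sprague-Dawley rats after a 10 mg/kg subcutaneous dose, vehicle 20% HP-β-CD at pH 4. Brain level measured in ng/g alongside plasma in ng/mL; geometric mean of at least two runs ± SEM.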

[22] = Ratio of drug level in brain to plasma of Sprague-Dawley rat at 10 mg/kg, sc after 1 hr; type: ADME, organism-based; parameters: dose 10 mg/kg, route subcutaneous; settings: read-out: BPR; outline: as §5
[23] = Ratio of drug level in brain to plasma of Sprague-Dawley rat at 10 mg/kg, sc after 2 hrs; type: ADME, organism-based; parameters: dose 10 mg/kg, route subcutaneous; settings: read-out: BPR; outline: as §5
[24] = Plasma concentration in Sprague-Dawley rat at 10 mg/kg, sc after 2 hrs; type: ADME, organism-based; parameters: dose 10 mg/kg, route subcutaneous; outline: as §5
[25] = Ratio of drug level in brain to plasma of Sprague-Dawley rat at 10 mg/kg, sc after 4 hrs; type: ADME, organism-based; parameters: dose 10 mg/kg, route subcutaneous; settings: brain and plasma, read-out: BPR; outline: as §5
[26] = Drug uptake in Sprague-Dawley rat brain at 10 mg/kg, sc after 2 hrs; type: ADME, organism-based; parameters: dose 10 mg/kg, route subcutaneous; settings: read-out: Drug uptake; outline: as §6
[27] = Drug uptake in Sprague-Dawley rat brain at 10 mg/kg, sc after 1 hr; type: ADME, organism-based; parameters: dose 10 mg/kg, route subcutaneous; settings: read-out: Drug uptake; outline: as §6
[28] = Plasma concentration in Sprague-Dawley rat at 10 mg/kg, sc after 1 hr; type: ADME, organism-based; parameters: dose 10 mg/kg, route subcutaneous; outline: as §5
[29] = Cmax in Sprague-Dawley rat at 10 mg/kg, po and 2.5 mg/kg, iv; type: ADME, organism-based; settings: in vivo
Outline: (§7)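 Rat PK: compounds formulated in 20% HP-β-CD at pH 4 and given orally and intravenously. Values are geometric means of at least two runs ± SEM.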

[30] = AUC (0 to infinity) in Sprague-Dawley rat at 10 mg/kg, po and 2.5 mg/kg, iv; type: ADME, organism-based; settings: plasma; outline: as §7
[31] = Half life in Sprague-Dawley rat at 10 mg/kg, po and 2.5 mg/kg, iv; type: ADME, organism-based; settings: in vivo; outline: as §7
[32] = Tmax in Sprague-Dawley rat at 10 mg/kg, po and 2.5 mg/kg, iv; type: ADME, organism-based; settings: in vivo; outline: as §7
[33] = Clearance in Sprague-Dawley rat at 10 mg/kg, po and 2.5 mg/kg, iv; type: ADME, organism-based; settings: in vivo

With `N#Cc1c(-c2ccc(N3CCOCC3)c(Cl)c2)ccn2c(CC(F)(F)F)cnc12` as the molecule, how does the Emax [1] read?
Its Emax is 167%.

Which results are given for `N#Cc1c(-c2ccc3c(c2)OCCN3)ccn2c(CC(F)(F)F)cnc12`?
metabolised at 0.25 h, 5 µM [2]: 100%; metabolised at 0.25 h, 5 µM [3]: 45%; EC50 [4]: 1660 nM; Emax [1]: 232%

Which results are given for `N#Cc1c(-c2ccc(Oc3ccccc3)cc2)ccn2c(CC(F)(F)F)cnc12`?
half-life [5]: 2.1 h; metabolised at 0.25 h, 5 µM [2]: 23%; Kp at 4 h [6]: 1.9; metabolised at 0.25 h, 5 µM [3]: 23%; concentration at 2 h [7]: 893 ng/mL; concentration at 4 h [8]: 221 ng/g; Tmax [9]: 0.5 h; concentration at 1 h [10]: 1040 ng/mL; Cmax [11]: 274 ng/mL; bioavailability [12]: 27%; concentration at 4 h [13]: 114 ng/mL; concentration at 2 h [14]: 1530 ng/g; clearance [15]: 56.7 mL/min/kg; Kp at 2 h [16]: 1.7; AUC(0-inf) [17]: 714 ng·h/mL; concentration at 1 h [18]: 1840 ng/g; Kp at 1 h [19]: 1.8

With `N#Cc1c(-c2ccc3c(c2)OCCNC3)ccn2c(CC(F)(F)F)cnc12` as the molecule, how does the Emax [1] read?
The Emax was 105%.

Which results are given for `O[C@H]1CC[C@H](Nc2ccc(-c3ccn4c(CC(F)(F)F)cnc4c3Cl)cc2Cl)CC1`?
metabolised at 0.25 h, 5 µM [2]: 15%; metabolised at 0.25 h, 5 µM [3]: 16%; concentration at 4 h [20]: 708 ng/mL; concentration at 4 h [21]: 485 ng/g; Kp at 1 h [22]: 0.5; Kp at 2 h [23]: 1; concentration at 2 h [24]: 1280 ng/mL; Kp at 4 h [25]: 0.7; EC50 [4]: 150 nM; Emax [1]: 293%; concentration at 2 h [26]: 1220 ng/g; concentration at 1 h [27]: 1000 ng/g; concentration at 1 h [28]: 2140 ng/mL

With `Cn1ccc2cc(-c3ccn4c(CC(F)(F)F)cnc4c3C#N)cc(Cl)c21` as the molecule, how does the metabolised at 0.25 h, 5 µM [2] read?
The metabolised at 0.25 h, 5 µM was 62%.

And the metabolised at 0.25 h, 5 µM [3]?
Its metabolised at 0.25 h, 5 µM is 51%.

What about the EC50 [4] of the same molecule?
Its EC50 is 120 nM.

And the Emax [1]?
The Emax was 184%.

For `N#Cc1c(-c2ccc(OC3CCOCC3)c(Cl)c2)ccn2c(CC(F)(F)F)cnc12`, which metabolised at 0.25 h, 5 µM [2] is on record?
Its metabolised at 0.25 h, 5 µM is 50%.

And the metabolised at 0.25 h, 5 µM [3]?
Its metabolised at 0.25 h, 5 µM is 29%.

And the EC50 [4]?
The EC50 was 617 nM.

And the Emax [1]?
Its Emax is 173%.

For `N#Cc1c(-c2ccc3c(ccn3[C@H]3CC[C@H](O)CC3)c2)ccn2c(CC(F)(F)F)cnc12`, which metabolised at 0.25 h, 5 µM [2] is on record?
The metabolised at 0.25 h, 5 µM was 15%.

And the Kp at 4 h [6]?
Its Kp at 4 h is 0.1.

What about the metabolised at 0.25 h, 5 µM [3] of the same molecule?
The metabolised at 0.25 h, 5 µM was 4%.

And the Cmax [29]?
The Cmax was 1060 ng/mL.

And the concentration at 2 h [7]?
Its concentration at 2 h is 4500 ng/mL.

What about the AUC(0-inf) [30] of the same molecule?
Its AUC(0-inf) is 7520 ng·h/mL.

What about the concentration at 4 h [8] of the same molecule?
Its concentration at 4 h is 280 ng/g.

And the half-life [31]?
The half-life was 2.8 h.

And the concentration at 1 h [10]?
The concentration at 1 h was 4170 ng/mL.

What about the bioavailability [12] of the same molecule?
Its bioavailability is 50%.

What about the concentration at 4 h [13] of the same molecule?
Its concentration at 4 h is 3860 ng/mL.

And the EC50 [4]?
Its EC50 is 330 nM.

And the concentration at 2 h [14]?
The concentration at 2 h was 469 ng/g.

What about the Emax [1] of the same molecule?
The Emax was 237%.

What about the Kp at 2 h [16] of the same molecule?
The Kp at 2 h was 0.1.

What about the concentration at 1 h [18] of the same molecule?
The concentration at 1 h was 322 ng/g.

What about the Kp at 1 h [19] of the same molecule?
The Kp at 1 h was 0.1.

What about the Tmax [32] of the same molecule?
The Tmax was 1.7 h.

And the clearance [33]?
Its clearance is 11.7 mL/min/kg.
